Drawing on ChEMBL document CHEMBL1159110, “Mevalonate analogues as substrates of enzymes in the isoprenoid biosynthetic pathway of Streptococcus pneumoniae” (Bioorg Med Chem, 2010), this text covers Activity and Ki for twelve molecules.

The source made the active and inactive calls. The calls are words filed in the database; no cut-off is given here.

Test [1] concerns Streptococcus pneumoniae. Put plainly: Activity of Streptococcus pneumoniae phosphomevalonate kinase expressed in Escherichia coli by pyruvate kinase/lactate dehydrogenase coupled assay. An outline of the steps: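 S. pneumoniae PMK was expressed in E. coli as His6-GST fusion, with tags removed. Substrates were the phosphorylated analogues, compared with phosphomevalonate. ADP formation was linked 1:1 to NADH oxidation via pyruvate kinase (10.0 units/ml) and lactate dehydrogenase (20.0 units/ml), monitored at 386 nm. Conditions: ATP 4.0 mM, MgCl2 5.0 mM, NADH 0.82 mM, PEP 1.0 mM, KCl 50 mM, β-mercaptoethanol 20.0 mM, Hepes/K+ 50 mM pH 8.0, 25 °C.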

Test [2] concerns Streptococcus pneumoniae. Kind of test: Activity of Streptococcus pneumoniae mevalonate kinase expressed in Escherichia coli by pyruvate kinase/lactate dehydrogenase coupled assay. In a few lines:
(§1)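 S. pneumoniae MK expressed in E. coli as His6-GST fusion, with tags removed. Lactone analogues were hydrolysed in 2.0 M LiOH (rt, 1 h), titrated to pH 7.0, and used as racemic acids. ADP formation was coupled to NADH oxidation (pyruvate kinase 10.0 units/ml, lactate dehydrogenase 20.0 units/ml), read continuously at 386 nm. Buffer: ATP 4.0 mM, MgCl2 5.0 mM, NADH 0.82 mM, PEP 1.0 mM, KCl 50 mM, β-mercaptoethanol 20.0 mM, Hepes/K+ 50 mM pH 8.0, 25 °C. Progress curves were compared with mevalonate.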

The subject of test [3] is Streptococcus pneumoniae. Put plainly: Activity of Streptococcus pneumoniae mevalonate kinase expressed in Escherichia coli assessed as enzyme activity by pyruvate kinase/lactate dehydrogenase coupled assay relative to mevalonate. In a few lines: as §1
Test [4] in a line: Binding affinity to Streptococcus pneumoniae mevalonate kinase.

`CC(C)CC(O)(CCO)CC(=O)O` (racemic): the result in the test on Streptococcus pneumoniae [1] and with Streptococcus pneumoniae [2] was Active.
Turning to `CCCCC(O)(CCO)CC(=O)O` (racemic), in the test with Streptococcus pneumoniae [3], the Activity is < 0.0025%.
As to `CCC(O)(CCO)CC(=O)O` (racemic), the result with Streptococcus pneumoniae [1] and in the test with Streptococcus pneumoniae [2] was Active.
On to `C=CCC(O)(CCO)CC(=O)O` (racemic), for which the result in the test on Streptococcus pneumoniae [1] and with Streptococcus pneumoniae [2] was Active.
`C[C@@](O)(CCOP(=O)(O)OP(=O)(O)O)CC(=O)O` [DIPHOSPHOMELAVONATE] yielded an inhibitory constant (Ki) in test [4] of 500 nM.
Consider `O=C(O)CC(O)(CCO)C1CC1` (racemic), for which the outcome in the test on Streptococcus pneumoniae [1] and with Streptococcus pneumoniae [2] was Active.
On to `CCCC(O)(CCO)CC(=O)O` (racemic), for which the outcome in the test on Streptococcus pneumoniae [1] and in the test on Streptococcus pneumoniae [2] was Active.
In the case of `CC#CC(O)(CCO)CC(=O)O` (racemic), in the test on Streptococcus pneumoniae [3], the Activity is < 0.0025%.
Consider `CC(C)C(O)(CCO)CC(=O)O` (racemic), for which, in the test on Streptococcus pneumoniae [3], the Activity is < 0.0025%.
Turning to `C=CC(O)(CCO)CC(=O)O` (racemic), the result in the test on Streptococcus pneumoniae [1] and in the test with Streptococcus pneumoniae [2] was Active.
Regarding `C#CC(O)(CCO)CC(=O)O` (racemic), the outcome in the test on Streptococcus pneumoniae [1] and with Streptococcus pneumoniae [2] was Active.
With `C=C(C)C(O)(CCO)CC(=O)O` (racemic), in the test with Streptococcus pneumoniae [3], the Activity was < 0.0025%.

A word on the Ki: it is the dissociation constant of the complex between target and ligand, obtained from inhibition or displacement. The low end stands for higher affinity, the high end for lower affinity.
